Hits are enriched below; roughly 5.7% of the tested compounds scored in any of these assays.
Calb FLC – C. albicans growth inhibition with fluconazole, primary screen, CaCi-2 strain, Alamar Blue fluorescence | growth inhibition, % (test concentration not listed) | AID 1979, 2009 | 300,000 tested, 0.57% active | C. albicans CaCi-2 (fluconazole-resistant clinical isolate) + fluconazole, 48 h;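 active = growth inhibition above about 58% in most replicates, limit read from the data, passing the limit was not always enough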;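 note: all wells also contain fluconazole at 8 µg/ml as a sub-toxic cotreatment; 0% = median of DMSO wells and 100% = median of geldanamycin control wells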
SKKanGAS inh – S. pyogenes SKKanGAS growth inhibitors in kanamycin, primary screen, streptokinase expression inhibitor project, SKKanGAS strain, BacTiter-Glo luminescence; 6 h; inhibition, % at 7.5 µM; 300,000 tested, 1.3% active; AID 1662, 2009;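 active = mean replicate score, as percent of positive control median, at least 50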;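 note: strain carries kanamycin resistance gene driven by streptokinase promoter and grows in 40 µg/ml kanamycin; loss of luminescence reflects streptokinase promoter inhibition or plain growth inhibition; 0% = median of DMSO wells and 100% = positive control at its reference dose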
Beta cell apopt – inhibitors of cytokine-induced beta cell apoptosis, primary screen, luminescence; INS-1E cytokine-induced death, ATP luminescence, 48 h; percent of positive-control rescue, neutral wells zero; protection from apoptosis, % (test concentration not listed); 300,000 tested, 0.8% active;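 active = Every replicate reaches about 75%, or at least half do and their mean reaches it too, limit read from the data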;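 note: 0% = cytokine-treated negative control wells and 100% = positive control rescue; higher means more ATP so stronger rescue from cytokine killing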
Mdm2-MdmX inh – inhibitors of human Mdm2-MdmX association, primary screen, cell-based, luminescence, split luciferase, SaOS-2, uHTS | SaOS-2 split-luciferase Mdm2/MdmX complementation | 330,000 tested, 3% active | AID 485346, 2010 | inhibition, % at 8 µM | Protein Mdm4 (Homo sapiens) + E3 ubiquitin-protein ligase Mdm2 (Homo sapiens), …;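 active = inhibition of at least 50% at 8 µM in the primary screen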
Target sequence (O15151 whole entry, looked up): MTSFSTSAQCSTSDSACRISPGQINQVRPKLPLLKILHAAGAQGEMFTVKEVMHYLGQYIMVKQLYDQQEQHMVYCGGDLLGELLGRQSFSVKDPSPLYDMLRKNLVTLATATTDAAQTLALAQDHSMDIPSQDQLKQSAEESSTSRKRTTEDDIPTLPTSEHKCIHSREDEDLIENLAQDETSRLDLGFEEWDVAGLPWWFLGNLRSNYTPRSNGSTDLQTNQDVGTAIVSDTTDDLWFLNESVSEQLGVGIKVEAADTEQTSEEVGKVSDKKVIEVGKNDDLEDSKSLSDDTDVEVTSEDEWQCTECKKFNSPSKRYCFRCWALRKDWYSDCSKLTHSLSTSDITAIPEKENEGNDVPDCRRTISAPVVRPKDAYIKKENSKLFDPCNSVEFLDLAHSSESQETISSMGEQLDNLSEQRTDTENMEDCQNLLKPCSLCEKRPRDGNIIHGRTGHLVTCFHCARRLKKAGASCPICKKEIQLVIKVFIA
Target sequence (Q00987 whole entry, looked up): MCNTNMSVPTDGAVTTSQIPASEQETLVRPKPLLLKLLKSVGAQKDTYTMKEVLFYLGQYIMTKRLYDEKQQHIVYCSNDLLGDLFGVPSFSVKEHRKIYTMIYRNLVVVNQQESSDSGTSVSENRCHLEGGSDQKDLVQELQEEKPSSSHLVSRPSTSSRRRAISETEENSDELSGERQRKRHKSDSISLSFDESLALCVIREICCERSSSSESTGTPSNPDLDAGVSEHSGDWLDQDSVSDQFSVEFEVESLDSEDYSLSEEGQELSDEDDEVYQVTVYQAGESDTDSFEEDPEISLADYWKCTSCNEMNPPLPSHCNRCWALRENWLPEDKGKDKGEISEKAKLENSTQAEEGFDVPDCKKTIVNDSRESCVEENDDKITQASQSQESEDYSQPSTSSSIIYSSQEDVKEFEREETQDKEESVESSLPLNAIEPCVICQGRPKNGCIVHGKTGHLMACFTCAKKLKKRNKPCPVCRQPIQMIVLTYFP
CSC inhib – cancer stem cell viability inhibitors, primary screen, luminescence | inhibition, % at 7.5 µM | cancer stem cell-like cells viability | 300,000 tested, 1.1% active; in the data active = inhibition above about 75%; tested in HMLE shEcad cells
T cruzi repl – inhibitors of intracellular T. cruzi growth, primary screen, luminescence, NIH3T3 host cells. T. cruzi beta-gal in NIH3T3, 90 h. inhibition, % (concentration not given with the values). 300,000 tested, 1.4% active;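 active = mean inhibition across valid replicates above about 55%, limit read from the data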;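 note: signal also drops with host cell toxicity which is not excluded here; 0% = plate median of DMSO wells and 100% = zero luminescence signal; higher percent means less beta-gal luminescence so fewer parasites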
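assay system = mouse NIH/3T3 fibroblasts infected with β-gal-expressing T. cruzi Tulahuen C4 | input = 5,000 NIH/3T3 host cells per well | buffer or medium = DMEM plus 2% FBS | timing = 3 h host attachment, then at least 90 h co-culture | measured by = GalScreen luminescence, 60 min | evaluation = luminescence reflecting intracellular parasite burden, expressed as percent inhibition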
Active calls of the source: *; nt = no result shown.

SMILES	Calb FLC	SKKanGAS inh	Beta cell apopt	Mdm2-MdmX inh	CSC inhib	T cruzi repl
CCOc1ncccc1C(=O)OCc1csc(CC(=O)Nc2ccccc2C)n1	nt	nt	nt	-10.0	nt	nt
Cc1ccc(-c2cc(C(=O)Nc3ccc(S(=O)(=O)Nc4cc(C)on4)cc3)c3ccccc3n2)c(C)c1	14.6	53.7*	-4.3	11.8	8.4	-14.5
C=CCc1c(C)nc(C)nc1N/N=C/c1ccc(N(C)C)cc1	3.2	-3.4	99.8*	0.3	8.6	-26.4
COc1ccc(CCC(=O)OCC(=O)Nc2ccccc2)cc1	4.8	2.3	-5.3	10.0	-12.2	-2.9
Cc1ccc2occ(/C=N/NC(=O)c3ccccc3Br)c(=O)c2c1	13.5	2.6	-10.0	37.7	0.4	-3.7
CC1CCCN(C(=O)CN(c2ccccc2)S(=O)(=O)c2ccc(F)cc2)C1 (stereo not given)	nt	nt	-2.3	-1.7	nt	nt
CCn1c(N2CCN(S(=O)(=O)c3ccc(F)cc3)CC2)nc2ccccc21	1.0	-4.5	17.2	10.5	79.7*	31.8
Oc1ccc(/C=N/n2cnn(Cc3ccccc3Cl)c2=S)c(O)c1	6.9	3.5	-9.2	8.6	77.7*	-18.3
Cc1nn(-c2nc3ccccc3[nH]2)c(N)c1-c1ccccc1	1.5	86.5*	nt	-176.7	30.9	16.8
Cc1ccc(Cn2nnc3c(=O)[nH]c(C4CCN(S(=O)(=O)c5ccc(C)cc5)CC4)nc32)cc1	111.2*	nt	-4.7	29.0	nt	6.9
CC(C)c1ccccc1NC(=O)c1ccc2ncsc2c1	-22.4	-2.6	-7.8	8.8	-3.7	0.4
Nc1cccc(Oc2ccc3c(c2)C(=O)NC3=O)c1	6.3	1.0	-5.7	-8.3	-5.0	-3.1
CC(C)(C)OC(=O)CC12CCCCC1NC(=O)O2 (stereo not given)	1.1	-4.4	-7.6	-8.4	-25.6	-6.7
COc1ccc(N2CCN(C(CNS(=O)(=O)c3cc(F)ccc3F)c3cccnc3)CC2)cc1 (stereo not given)	3.0	2.0	2.2	25.5	12.5	69.6*
Cc1ccc(S(=O)(=O)Nc2ccc(O)c3cccnc23)cc1	41.3	15.6	-0.1	41.5	21.3	-3.6
Cc1cccc(C(=O)OCC(=O)NCc2cccs2)c1	3.7	-11.5	0.2	-2.5	0.2	-0.2
COc1ccc(N/C(N)=N/c2nc(C)cc(=O)[nH]2)cc1	5.0	-3.3	-3.3	21.1	-7.3	-13.4
COC(=O)[C@]1(Cc2ccccc2)N[C@H](CN(C)C(C)=O)[C@@H]2C(=O)N(Cc3ccccc3)C(=O)[C@@H]21	nt	nt	nt	9.0	nt	nt
Cc1c(Cc2ccccc2)c(=O)oc2cc(OCc3ccc(C(=O)O)cc3)ccc12	-3.8	54.4*	-1.6	-1.1	-4.6	-17.3
COc1ccc(NS(=O)(=O)c2ccc(N3CCCCC3)c(N)c2)cc1	nt	nt	102.4*	15.3	21.5	nt
COCCCn1c(=O)/c(=C\c2ccccc2OC(C)C)s/c1=C(/C#N)C(=O)Nc1ccc(C(=O)O)cc1	9.3	53.9*	9.8	23.5	-9.7	7.4
COc1ccc(Cl)cc1NC(=O)CN1CCCC1	-5.7	-0.8	-3.0	-6.9	-6.9	3.4
CCOC(=O)C(=Cc1ccc(-n2ccnc2)cc1)C(=O)OCC	31.6	0.3	-16.3	29.7	86.3*	-9.0
CCOC(=O)NC(=O)/C(C#N)=N\Nc1ccc(Cl)cc1	-1.7	-4.9	nt	-14.4	-7.1	5.0
COc1cc(NC(=O)c2ccnc(N)c2)cc(C(=O)Nc2cccc(C(F)(F)F)c2)c1	0.3	4.9	1.2	23.8	97.1*	-13.8
SMILES	Calb FLC	SKKanGAS inh	Beta cell apopt	Mdm2-MdmX inh	CSC inhib	T cruzi repl
FC(F)(F)c1cccc(Oc2nc(-c3ccccc3)nnc2C(F)(F)F)c1	7.9	3.9	-6.6	6.5	-5.7	-11.0
O=C(Nc1ncccc1O)c1ccc(Oc2ccccc2)cc1	7.8	8.2	-2.7	-53.0	6.7	8.3
CC1(C)N=C(N)N=C(N)N1c1cccc(CN)c1	3.2	-16.2	nt	-4.9	-12.6	-2.8
CCOC(=O)C1CCCN(Cc2ccc(O)c(OC)c2)C1 (stereo not given)	4.3	-10.1	-8.4	12.4	-0.5	57.7*
Cc1ccc(C)c(-c2nn(-c3cc(N4CCN(CCO)CC4)ccc3[N+](=O)[O-])c(=O)c3ccccc23)c1	30.5	6.0	2.2	-1.5	nt	60.8*
O=C(NCCNC(=O)c1ccc(Cl)cc1Cl)c1cnccn1	4.7	1.4	-5.7	-8.5	1.8	-0.2
CCOC(=O)C(=CNc1nc(-c2ccc3ccccc3c2)cs1)C(=O)OCC	4.7	9.5	-3.5	-42.0	40.3	-6.6
COc1cc(C(=S)N2CCN(c3ccccc3Cl)CC2)cc(O)c1O	91.4*	12.5	-4.4	32.1	40.7	18.2
Cc1ccc(C)c(OCCCCCn2ccnc2)c1	-29.8	0.1	5.5	-7.7	49.3	72.3*
Cc1c(C(=O)N2CCC(Cc3ccccc3)CC2)sc2ncnc(N3CCC(C)CC3)c12	1.2	55.8*	-2.5	18.6	59.8	71.5*
COc1ccc(CC(=O)NCCCCc2ccccc2)cc1OC	10.1	-3.3	-0.6	16.8	2.9	3.6
C/C(=N/NC(=O)c1nnn(-c2nonc2N)c1COc1ccccc1)c1ccccc1Cl	nt	23.4	5.1	24.7	12.2	5.0
Cc1c(C(=O)Nc2ccc(F)cc2)oc2ccc(S(=O)(=O)N3CCC4(CC3)OCCO4)cc12	-11.8	-4.5	5.5	23.7	-8.4	-2.2
COc1c(Cl)cnn(-c2ccccc2)c1=O	4.3	-4.1	4.8	26.6	-13.0	-17.6
Cc1cccc(-n2c(N)c(-c3nc4ccccc4n3C)c3nc4ccccc4nc32)c1	-2.6	77.9*	3.1	15.7	1.7	47.4
O=C(CSc1ccc2ccccc2c1)N1CCN(c2ccc(O)cc2)CC1	-15.0	6.9	2.7	6.9	91.4*	0.2
CCN1CCN(c2ccc(S(=O)(=O)N3CCCCC3)cc2NC(=O)Cc2ccccc2)CC1	nt	-14.2	-4.4	10.8	-9.3	45.3
COc1ccc(Nc2cc(C)nc(NCc3ccccc3)n2)cc1	3.3	6.6	59.9	17.2	33.9	60.7*

From PubChem
